Screening data as filed in PubChem BioAssay.
Lipid droplet = hepatic lipid droplet formation modulation; AML12 mouse hepatocytes, oleate lipid droplets, BODIPY imaging; inhibition, % at 6.5 µM; actives 0.4% (n = 240,000); AID 1656;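 active = lipid droplet intensity inhibited by at least 50%, with more than 500 cells counted; inconclusive = wells with under 300 cells, treated as cytotoxic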
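System: AML12 hepatocytes (mouse). Probe or stimulus: oleic acid at 100 µM to induce lipid droplet formation. Times: overnight treatment with compound plus oleate. Detection: Image-based BODIPY and DAPI two-channel analysis. Evaluation: percent inhibition of filter-corrected integrated lipid droplet intensity per well.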
H9c2 TAG inh = reduces triacylglycerol accumulation in H9c2 cells | Nile Red lipid (TAG) fluorescence; cells loaded with 200 µM oleic acid | inhibition, % at 12.5 µM | actives 0.66% (n = 230,000);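 active = pattern-corrected inhibition of lipid staining of at least 50% with the nuclear-stain viability signal not falling by more than 50%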;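 note: 0% = DMSO wells and 100% = triacsin C control wells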
NTR1 agonist = agonists of human neurotensin receptor NTR1 | P30989 | NTR1-U2OS beta-arrestin-GFP spot imaging, agonist mode | activation, % at 20 µM | actives 0.17% (n = 330,000);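 active = activation at or above 40% of the spot to cytoplasm intensity ratio, with at least 20 cells analyzed; inconclusive = wells under 20 cells, flagged as cytotoxic or low count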;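 note: 0% = DMSO without peptide and 100% = 100 nM NTR1 peptide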
B2AR ag = human beta-2 adrenergic receptor agonism by FAP. Am2.2-beta2AR cells, FAP receptor internalization, flow cytometry. actives 0.43% (n = 340,000). response, % (concentration not given with the values). P07550;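 active = response above a set limit, near 3 SD of response in nonfluorescent compounds, cut at about 42% in these data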
GRK2 aptamer HTS = human GRK2 inhibition via aptamer displacement; P25098; bead flow cytometry, FAM-aptamer displacement from GRK2; inhibition of aptamer binding, % at 10 µM; actives 0.59% (n = 330,000);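 active = inhibition of aptamer binding above 40%, roughly 3 SD of noise, on plates passing a quality check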;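 note: median bead fluorescence of bound FAM aptamer so fluorescent compounds give negative values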
Target sequence (P25098 whole entry, looked up): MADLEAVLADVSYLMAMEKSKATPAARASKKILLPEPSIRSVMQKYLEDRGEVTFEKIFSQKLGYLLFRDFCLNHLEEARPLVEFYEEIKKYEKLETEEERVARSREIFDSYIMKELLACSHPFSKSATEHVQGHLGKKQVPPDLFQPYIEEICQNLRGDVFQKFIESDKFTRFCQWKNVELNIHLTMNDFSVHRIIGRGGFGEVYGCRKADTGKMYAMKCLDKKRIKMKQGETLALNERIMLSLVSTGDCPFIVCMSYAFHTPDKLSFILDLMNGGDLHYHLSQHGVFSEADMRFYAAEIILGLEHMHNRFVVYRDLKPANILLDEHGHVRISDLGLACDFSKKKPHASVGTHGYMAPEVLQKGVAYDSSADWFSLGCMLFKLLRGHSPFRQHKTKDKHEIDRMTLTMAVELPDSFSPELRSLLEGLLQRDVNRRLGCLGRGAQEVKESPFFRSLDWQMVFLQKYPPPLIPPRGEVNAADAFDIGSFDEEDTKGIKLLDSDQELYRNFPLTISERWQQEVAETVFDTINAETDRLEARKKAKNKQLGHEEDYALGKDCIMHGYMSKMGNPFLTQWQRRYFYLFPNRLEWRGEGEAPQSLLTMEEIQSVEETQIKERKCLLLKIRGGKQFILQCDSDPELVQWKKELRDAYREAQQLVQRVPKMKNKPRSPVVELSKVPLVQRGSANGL
Arrestin-AP2 inh = human beta-arrestin and AP2 interaction inhibition; AID 504490; FITC-arrestin peptide / GST-AP2 beads, flow cytometry; AP2 beta2 appendage carries R879A mutation; inhibition, % at 10 µM; actives 0.31% (n = 340,000);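 active = inhibition above a set limit, near 3 SD of compounds lacking own fluorescence, cut at about 54% in these data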;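 note: plate controls were DMSO wells for no effect and 5 µM unlabelled arrestin peptide for full effect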
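System: GST-tagged AP2 beta2-adaptin appendage (R879A) on 4 µm glutathione beads / Reagent: FITC-arrestin peptide, 50 nM / Detection: HyperCyt-sampled flow cytometry, FL1 channel, ex 488/em 535 nm / Timing: 12 min plus 1 h, RT / Buffer or medium: PBS plus Tween 20 (0.05%) and BSA (0.1%)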
* = called active by the depositor; ? = inconclusive; · = no result shown; ! = not confirmed by another sample. Sampled rows, rich in hits. Any-hit rate of the full collection: about 2%.

SMILES	Lipid droplet	H9c2 TAG inh	NTR1 agonist	B2AR ag	GRK2 aptamer HTS	Arrestin-AP2 inh
COC(=O)C1=C(c2ccc3ccccc3c2)C[C@@H]2CC[C@H]1N2C(=O)NCc1ccc(C(F)(F)F)cc1	·	40	0	3	0	22
CCN(CC)c1ccc(/C=C/[N+](=O)[O-])cc1	-12	0	30	63*	0	22
O=C1N[C@@H](Cc2ccccc2)C(=O)N2[C@H]1C[C@H]1c3ccccc3N(OOSc3ccccc3)[C@H]12	·	-21	1	5	0	-4
COc1ccc(CN2C(=O)NC(=O)/C(=C\c3ccco3)C2=O)cc1	·	9	6	26	38	6
C=C(C=O)CC1CC(O)[C@]2(C)OC3CC4OC5C[C@]6(C)O[C@]7(C)CCC8OC9C[C@]%10(C)OC%11C(C)=CC(=O)OC%11CC%10OC9C[C@@H](C)C8OC7CC6O[C@]5(C)CC5OC5C4OC3CC2O1 (stereo partly drawn)	?	118	17	107*	0	-3
COc1cc2nc(CN3CC=C(c4ccccc4)CC3)[nH]c(=O)c2cc1OC	·	73*	1	15	10	4
Cc1cc(C(=O)C[N+]23CCN(CC2)CC3)c(C)n1-c1ccc(Br)cc1	0	0	-1	1	0	7
O=P1(NCCCl)OCCCN1CCCl (stereo not drawn)	·	-12	-2	3	1	17
C[C@]12C[C@@H](O)[C@H](O)CC1=CCC1C2CC[C@@]2(C)C1CC[C@@H]2O (stereo partly drawn)	·	5	-3	0	0	-1
NC(N)=N/N=C/c1cn(-c2ccccc2)nc1-c1cccs1	6	124*	3	22	0	-3
Cc1ccc(NC(=O)c2cc(-c3ccccc3)n(CCCN3CCOCC3)c2C)cc1	-4	3	0	5	0	18
CC(=O)OC(C)(C)/C=C/C(=O)C(C)(O)C1[C@H](O)C[C@@]2(C)C3CC=C4C(CC[C@@H](O)C4(C)C)[C@]3(CO)C(=O)C[C@]12C (stereo partly drawn)	?	·	-1	52*	4	25
O=C1NC(=S)N(c2ccccc2)C(=O)/C1=C/c1ccco1	-24	·	0	4	43*	1
NC(Cc1cc(O)c(O)cc1O)C(=O)O (stereo not drawn)	·	·	3	·	71*	·
CC1=CC2/C=C(\C)CCC(O)C(O)/C=C/C(=O)C23C(=O)NC(CC(C)C)C3C1C (stereo not drawn)	-10	·	12	40	0	9
CN(CC#CCN1CCCC1)C(=O)c1cccc(Cl)c1	·	-2	-1	0	·	20
CC(=O)OC1(C)CC(C)C(=O)C(C(O)CC2CC(=O)NC(=O)C2)C1 (stereo not drawn)	·	·	·	68*	·	-4
CC(C)COC(=O)c1ccccc1C(=O)OCC(C)C	2	·	-1	1	1	-7
COC(=O)C1=C(c2ccccc2OCc2ccccc2)C[C@@H]2CC[C@H]1N2C(=O)NCc1ccc([N+](=O)[O-])cc1	·	7	0	2	1	4
C/C1=C\[C@@H](C)C/C=C/[C@H]2[C@@H]3O[C@]3(C)[C@@H](C)[C@H]3[C@H](Cc4c[nH]c5ccccc45)NC(=O)[C@]32C(=O)/C=C/C(=O)[C@@H]1O	8	·	19	72*	1	-3
CC(C)c1ccc(N2C(=O)NC(=O)/C(=C\c3cnc(-c4ccccc4)nc3)C2=O)cc1	·	-10	-1	0	0	19
C=C1C(=O)O[C@@H]2C[C@@H](C)[C@@H]3C=CC(=O)[C@@]3(C)[C@@H](O)[C@H]12	-109	72*	4	40	0	21
O=C(O)c1cc[c]([Hg][Cl])cc1	·	14	0	-2	0	95*
COC(=O)C1=C(c2cc3ccccc3s2)C[C@@H]2CC[C@H]1N2C(=O)NCCS(C)=O (stereo partly drawn)	·	-4	-1	0	0	19
Cc1ccccc1-c1ccc2n1Cc1cnnn1-c1ccccc1-2	·	12	·	-5	·	-17
SMILES	Lipid droplet	H9c2 TAG inh	NTR1 agonist	B2AR ag	GRK2 aptamer HTS	Arrestin-AP2 inh
COc1ccc(OC)c(NC2=NCCS2)c1	-10	-15	2	-8	2	0
Cc1cc(C)cc(N2C(=O)NC(=O)/C(=C\c3cccn3-c3ccc(Cl)cc3)C2=O)c1	·	·	50*	8	1	2
O=c1[nH]c(O)c(C=Nc2ccccc2[N+](=O)[O-])c(=O)[nH]1	-5	·	2	·	58*	·
O=C1NC(=O)N(Cc2ccco2)C(=O)/C1=C/c1ccc(-c2cccc([N+](=O)[O-])c2)o1	-16	·	58*	34	23	10
O=C1NC(=O)N(c2ccc3c(c2)OCO3)C(=O)/C1=C/c1ccc(N2CCCCC2)o1	·	·	1	-23	0	7
COc1cc(/C=C(/C)[N+](=O)[O-])ccc1OCc1ccccc1Cl	-2	·	39	48*	0	2
FC(F)(F)c1ccccc1CNCCc1c[nH]c2ccccc12	-1	·	2	-3	0	-1
Cc1cccc(N=C2c3cc([N+](=O)[O-])ccc3-c3c2cc([N+](=O)[O-])cc3[N+](=O)[O-])c1	·	62*	·	-1	·	16
CCn1nc(/C=C/c2ccccc2)nc2c(=O)n(C)c(=O)nc1-2	-56	·	10	68*	·	9
COC(COC(N)=O)C1=C(N2CC2)C(=O)C(C)=C(N2CC2)C1=O (stereo not drawn)	·	60*	·	-14	·	-18
CC(=O)OC[C@]12CCC(C)=C[C@H]1O[C@@H]1[C@H](O)[C@@H](OC(C)=O)[C@@]2(C)[C@]12CO2	2	·	8	103*	0	25
COc1ccc(CC(=O)C2C(=O)N(C)c3ccccc32)cc1OC (stereo not drawn)	·	-6	·	4	·	0
CCOc1ccc(-n2c(-c3cccs3)nc3ccccc3c2=O)cc1	-1	-37	7	-14	2	-6
COc1cc2c(cc1OC)-c1c(OC)c(OC)cc3c1C(C2)N(C)CC3 (stereo not drawn)	·	·	3	-25	0	4
Oc1ccc(Cl)c(Cl)c1Cl	·	·	-1	-1	1	12
COc1ccc(C(=O)O)cc1OC	·	·	·	4	·	-5
CCCCCCCCCCCCCCCC[n+]1ccccc1	·	54*!	·	39	·	-8
CC1=C(N2CC2)C(=O)C(CO)=C(N2CC2)C1=O	·	107	·	-3	·	0
Cn1cccc1/C=C1/C(=O)NC(=O)N(C(C)(C)C)C1=O	-13	-6	2	-20	0	10
